Laboratory results published in ChEMBL document CHEMBL1212851, “Baculiferins A-O, O-sulfated pyrrole alkaloids with anti-HIV-1 activity, from the Chinese marine sponge Iotrochota baculifera” (Bioorg Med Chem, 2010).
≈ marks a conversion by molar mass, not a printed value. Calls of active or inactive are those of the source. No cut-off for these calls is given here.

How the values were obtained:
A2780 = assay: Cytotoxicity against human A2780 cells; format: functional, cell-based
[1] = system: Human immunodeficiency virus 1; assay: Binding affinity to HIV1 recombinant gp41 at 20 ug/ml
Method in brief: (§1)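 Recombinant gp41, Vif or APOBEC3G each immobilized on a CM5 sensor chip in a separate flow cell. Binding monitored by surface plasmon resonance on a BIAcore instrument.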

[2] = system: Human immunodeficiency virus 1; assay: Binding affinity to HIV1 recombinant Vif at 20 ug/ml; method in brief: as §1
A549 = assay: Cytotoxicity against human A549 cells; format: functional, cell-based
[3] = system: Human immunodeficiency virus 1; assay: Antiviral activity against HIV1 infected in human HEK293 cells assessed as inhibition of viral replication; format: functional, organism-based
Method in brief: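 VSVG-pseudotyped HIV-luc virus system in HEK-293 cells, used to assess inhibition of HIV-1 replication.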

BGC-823 = assay: Cytotoxicity against human BGC823 cells; format: functional, cell-based
HCT-8 = assay: Cytotoxicity against human HCT8 cells; format: functional, cell-based; conditions: for IC50: pooled result: one value given for 4 cell lines, strains, targets or settings
Bel-7402 = assay: Cytotoxicity against human Bel7402 cells; format: functional, cell-based
[4] = system: Human immunodeficiency virus 1; assay: Antiviral activity against HIV1 3B infected in human MT4 cells after 5 days by p24 antigen detection assay; format: functional, organism-based; conditions: Human immunodeficiency virus 1, 3B, MT4, 120 h
Method in brief: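 MT-4 cells infected with 10000 TCID50 HIV-1 IIIB for 2 h at 37 °C, washed, then plated at 5 × 10^4 cells per well. Compounds added from 250 µg/mL in fivefold serial dilutions, five dilutions with four replicates each. Cultures held 5 d at 37 °C in 5% CO2. On day 3 half the supernatant was replaced with fresh compound or medium. On day 5 supernatant p24 measured, inhibition computed relative to virus control, and IC50 taken by linear regression.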

[5] = system: Human immunodeficiency virus 1; assay: Antiviral activity against HIV1 3B infected in human MAGI cells after 40 to 48 hrs assessed as inhibition of viral life cycle; format: functional, organism-based; conditions: Human immunodeficiency virus 1, 3B
Method in brief: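 HeLa-CD4-LTR-β-gal (MAGI) indicator cells plated at 6000 per well and infected with 2000 TCID50 HIV-1 IIIB. Compounds added in fourfold serial dilutions, five dilutions with four replicates each, at a final top concentration of half the 200 µg/mL stock dilution. Cells incubated 40–48 h at 37 °C in 5% CO2, then fixed, stained, and blue cells counted by microscopy. Single-round infection.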

[6] = target: DNA dC->dU-editing enzyme APOBEC-3G (Homo sapiens) (UniProt Q9HC16); assay: Binding affinity to human recombinant APOBEC3G at 20 ug/ml; method in brief: as §1
Candida albicans [7] = assay: Multidrug reversal activity in Candida albicans isolate GU5 assessed as brefeldin A MIC in presence of 30 uM compound expressing CDR1 and CDR2 by two fold dilution method
Candida albicans [8] = assay: Effect on brefeldin A MIC against Candida albicans isolate GU4 in presence of 30 uM compound by two fold dilution method

Chain of DNA dC->dU-editing enzyme APOBEC-3G (Homo sapiens) (Q9HC16 whole entry): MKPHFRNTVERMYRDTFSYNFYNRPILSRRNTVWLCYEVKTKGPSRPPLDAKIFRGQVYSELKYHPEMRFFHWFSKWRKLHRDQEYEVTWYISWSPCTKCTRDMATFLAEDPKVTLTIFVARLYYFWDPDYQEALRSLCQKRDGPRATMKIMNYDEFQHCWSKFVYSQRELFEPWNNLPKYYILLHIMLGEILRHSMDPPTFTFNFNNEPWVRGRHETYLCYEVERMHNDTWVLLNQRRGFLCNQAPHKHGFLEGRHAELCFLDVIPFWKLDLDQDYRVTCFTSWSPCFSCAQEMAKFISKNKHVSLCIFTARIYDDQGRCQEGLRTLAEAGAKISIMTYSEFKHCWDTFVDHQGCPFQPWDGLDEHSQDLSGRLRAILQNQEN

SMILES | RU [1] [pg/mm2] | RU [2] [pg/mm2] | IC50 [4] [µg/mL] | IC50 [5] [µg/mL] | RU [6] [pg/mm2] | MIC (Candida albicans [7]) [µg/mL] | MIC (Candida albicans [8]) [µg/mL] | Activity (A2780) | Activity (A549) | Activity [3] | Activity (BGC-823) | Activity (HCT-8) | Activity (Bel-7402) | IC50 (A2780) [µM] | IC50 (HCT-8) [µM]
O=C1C(c2ccc(O)c(OS(=O)(=O)O)c2)=c2c(c3c(n2CCc2ccc(O)cc2)=C(c2ccc(O)c(OS(=O)(=O)O)c2)C(=O)c2cc(O)c(OS(=O)(=O)O)cc2-3)-c2cc(O)c(O)cc21 [BACULIFERIN G] | 125 | 447 | 3.2 (≈ 3.41 µM) | 4.4 (≈ 4.69 µM) | 572 | – | – | – | – | inactive | – | – | – | 19.7 | 19.7
O=c1oc2cc(O)c(O)cc2c2c1[nH]c1c(=O)oc3cc(O)c(O)cc3c12 | – | 11.7 | – | – | – | – | – | inactive | inactive | inactive | inactive | inactive | inactive | – | –
O=C1C(c2ccc(O)c(O)c2)=c2c(c3c(n2CCc2ccc(O)cc2)=C(c2ccc(O)c(O)c2)C(=O)c2cc(O)c(OS(=O)(=O)O)cc2-3)-c2cc(OS(=O)(=O)O)c(O)cc21 [BACULIFERIN D] | – | – | – | – | – | 50 | 12.5 | inactive | inactive | inactive | inactive | inactive | inactive | – | –
O=C(O)Cn1c2c(c3c1=C(c1ccc(O)c(O)c1)C(=O)c1cc(O)c(OS(=O)(=O)O)cc1-3)-c1cc(O)c(O)cc1C(=O)C=2c1ccc(O)c(O)c1 [BACULIFERIN M] | 380 | 1900 | 5 (≈ 6.99 µM) | 0.2 (≈ 0.279 µM) | 2460 | 50 | 12.5 | inactive | – | inactive | – | – | – | – | 65.8
O=C1C(c2ccc(O)c(O)c2)=c2c(c3c(n2CCc2ccc(O)cc2)=C(c2ccc(O)c(OS(=O)(=O)O)c2)C(=O)c2cc(O)c(OS(=O)(=O)O)cc2-3)-c2cc(O)c(O)cc21 [BACULIFERIN E] | 109 | 362 | 4.6 (≈ 5.36 µM) | 2.7 (≈ 3.15 µM) | 992 | 50 | 12.5 | inactive | inactive | inactive | inactive | inactive | inactive | – | –
O=C1C(c2ccc(O)c(O)c2)=c2c(c3c(n2CCc2ccc(O)cc2)=C(c2ccc(O)c(OS(=O)(=O)O)c2)C(=O)c2cc(O)c(OS(=O)(=O)O)cc2-3)-c2cc(OS(=O)(=O)O)c(O)cc21 [BACULIFERIN H] | 76.2 | 259 | 1.4 (≈ 1.49 µM) | 1.3 (≈ 1.39 µM) | 578 | – | – | inactive | inactive | inactive | inactive | inactive | inactive | – | –
O=C1C(c2ccc(O)c(OS(=O)(=O)O)c2)=c2c(c3c(n2CCc2ccc(O)cc2)=C(c2ccc(O)c(O)c2)C(=O)c2cc(O)c(OS(=O)(=O)O)cc2-3)-c2cc(O)c(O)cc21 [BACULIFERIN F] | 109 | 362 | 4.6 (≈ 5.36 µM) | 2.7 (≈ 3.15 µM) | 992 | 50 | 12.5 | inactive | inactive | inactive | inactive | inactive | inactive | – | –
O=C(O)Cn1c2c(c3c1=C(c1ccc(O)c(O)c1)C(=O)c1cc(O)c(O)cc1-3)-c1cc(O)c(O)cc1C(=O)C=2c1ccc(O)c(O)c1 [BACULIFERIN L] | 469 | 1980 | 7 (≈ 11 µM) | 4.1 (≈ 6.45 µM) | 2170 | – | – | inactive | inactive | inactive | inactive | inactive | inactive | – | –
O=c1oc2cc(O)c(O)cc2c2c1[nH]c1c(=O)oc3cc(O)c(OS(=O)(=O)O)cc3c12 [BACULIFERIN O] | – | – | – | – | – | – | – | inactive | – | inactive | – | – | – | – | 33.1
O=C1C(c2ccc(O)c(OS(=O)(=O)O)c2)=c2c(c3c(n2CCc2ccc(O)cc2)=C(c2ccc(O)c(OS(=O)(=O)O)c2)C(=O)c2cc(O)c(O)cc2-3)-c2cc(O)c(O)cc21 [BACULIFERIN C] | 116 | 296 | 8.4 (≈ 9.79 µM) | 1.2 (≈ 1.4 µM) | 886 | – | – | inactive | inactive | inactive | inactive | inactive | inactive | – | –

The next lines start with results.

RU [1] [pg/mm2] | RU [2] [pg/mm2] | IC50 [4] [µg/mL] | IC50 [5] [µg/mL] | RU [6] [pg/mm2] | MIC (Candida albicans [7]) [µg/mL] | MIC (Candida albicans [8]) [µg/mL] | SMILES | Activity (A2780) | Activity (A549) | Activity [3] | Activity (BGC-823) | Activity (HCT-8) | Activity (Bel-7402) | IC50 (A2780) [µM] | IC50 (HCT-8) [µM]
1350 | 638 | – | – | – | – | – | O=C1C(c2ccc(O)c(O)c2)=C2C(=C(c3ccc(OS(=O)(=O)O)c(O)c3)C(=O)N2CCc2ccc(O)cc2)c2cc(O)c(O)cc21 | inactive | inactive | inactive | inactive | inactive | inactive | – | –
1490 | 529 | – | – | 765 | – | – | O=C1C(c2ccc(O)c(O)c2)=C2C(=C(c3ccc(O)c(O)c3)C(=O)N2CCc2ccc(OS(=O)(=O)O)cc2)c2cc(O)c(O)cc21 | inactive | inactive | inactive | inactive | inactive | inactive | – | –
-23 | -25.7 | > 25 | > 25 | -26.3 | 25 | 12.5 | O=C1C(c2ccc(O)c(O)c2)=c2c(c3c(n2CCc2ccc(O)cc2)=C(c2ccc(O)c(O)c2)C(=O)c2cc(O)c(O)cc2-3)-c2cc(O)c(O)cc21 [PURPURONE] | inactive | inactive | inactive | inactive | inactive | inactive | – | –
523 | 448 | 5.5 (≈ 9.73 µM) | < 0.4 | – | – | – | O=C1C(c2ccc(O)c(O)c2)=C2C(=C(c3ccc(O)c(O)c3)C(=O)N2CCc2ccc(O)cc2)c2cc(O)c(O)cc21 [BACULIFERIN K] | inactive | inactive | inactive | inactive | inactive | inactive | – | –
12.9 | 152 | 2.2 (≈ 2.83 µM) | 1.3 (≈ 1.67 µM) | 89.7 | 50 | 12.5 | O=C1C(c2ccc(O)c(O)c2)=c2c(c3c(n2CCc2ccc(O)cc2)=C(c2ccc(O)c(OS(=O)(=O)O)c2)C(=O)c2cc(O)c(O)cc2-3)-c2cc(O)c(O)cc21 [BACULIFERIN B] | inactive | inactive | inactive | inactive | inactive | inactive | – | –
953 | 597 | 4.4 (≈ 8.74 µM) | < 0.1 | – | – | – | O=C(O)CN1C(=O)C(c2ccc(O)c(O)c2)=C2C1=C(c1ccc(O)c(O)c1)C(=O)c1cc(O)c(O)cc12 [BACULIFERIN N] | inactive | inactive | inactive | inactive | inactive | inactive | – | –
17.1 | 111 | 7.6 (≈ 9.77 µM) | 3.7 (≈ 4.76 µM) | 171 | 50 | 12.5 | O=C1C(c2ccc(O)c(O)c2)=c2c(c3c(n2CCc2ccc(O)cc2)=C(c2ccc(O)c(O)c2)C(=O)c2cc(O)c(OS(=O)(=O)O)cc2-3)-c2cc(O)c(O)cc21 [BACULIFERIN A] | inactive | inactive | inactive | inactive | inactive | inactive | – | –
